Data reported in ChEMBL document CHEMBL3351470, “Synthesis and Structure-Activity Relationships of α-Amino-γ-lactone Ketolides: A Novel Class of Macrolide Antibiotics” (2014).
Converted amounts (≈) assume the structure as drawn.

Tests used:
Format in all cases: functional
Staphylococcus aureus [1] = assay: Antibacterial activity against erythromycin-susceptible Staphylococcus aureus by agar microdilution method
In short: (§1)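 Strains from an in-house culture collection (Pliva Research Institute). MIC determined by agar microdilution following NCCLS standards and reported in μg/mL. Erythromycin-susceptible strains are listed as Ery-S; the panel also includes inducibly resistant (iMLS), constitutively resistant (MLSB) and efflux-resistant (M) strains.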

Staphylococcus aureus [2] = assay: Antibacterial activity against macrolide lincosamide- streptogramin B inducibly-resistant Staphylococcus aureus by agar microdilution method
In short: (§2)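 Agar microdilution MIC following NCCLS standards; strains taken from the Pliva Research Institute culture collection. Panel grouped by phenotype: erythromycin-susceptible, inducibly MLS-resistant (iMLS), constitutively MLSB-resistant and efflux-resistant (M). Azithromycin, telithromycin and cethromycin tested alongside as references. MIC reported in μg/mL.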

Staphylococcus aureus [3] = assay: Antibacterial activity against macrolide lincosamide- streptogramin B-resistant Staphylococcus aureus by agar microdilution method; in short: as §2
Streptococcus pneumoniae [4] = assay: Antibacterial activity against erythromycin-susceptible Streptococcus pneumoniae by agar microdilution method; in short: as §1
Streptococcus pneumoniae [5] = assay: Antibacterial activity against macrolide lincosamide- streptogramin B inducibly-resistant Streptococcus pneumoniae by agar microdilution method; in short: as §2
Streptococcus pneumoniae [6] = assay: Antibacterial activity against efflux-resistant Streptococcus pneumoniae by agar microdilution method; in short: as §2
Streptococcus pyogenes [7] = assay: Antibacterial activity against erythromycin-susceptible Streptococcus pyogenes by agar microdilution method; in short: as §1
Streptococcus pyogenes [8] = assay: Antibacterial activity against macrolide lincosamide- streptogramin B inducibly-resistant Streptococcus pyogenes by agar microdilution method; in short: as §2
Streptococcus pyogenes [9] = assay: Antibacterial activity against efflux-resistant Streptococcus pyogenes by agar microdilution method; in short: as §2
Haemophilus influenzae = assay: Antibacterial activity against Haemophilus influenzae by agar microdilution method; in short: as §1

SMILES	MIC (Staphylococcus aureus [1]) [mg/L]	MIC (Staphylococcus aureus [2]) [mg/L]	MIC (Staphylococcus aureus [3]) [mg/L]	MIC (Streptococcus pneumoniae [4]) [mg/L]	MIC (Streptococcus pneumoniae [5]) [mg/L]	MIC (Streptococcus pneumoniae [6]) [mg/L]	MIC (Streptococcus pyogenes [7]) [mg/L]	MIC (Streptococcus pyogenes [8]) [mg/L]	MIC (Streptococcus pyogenes [9]) [mg/L]	MIC (Haemophilus influenzae) [mg/L]
CC[C@H]1OC(=O)[C@H](C)C(=O)[C@H](C)[C@@H](O[C@@H]2O[C@H](C)C[C@H](N(C)C)[C@H]2O)[C@](C)(OC)C[C@@H](C)C(=O)[C@H](C)[C@H]2C(NC(=O)/C=C/CCc3cnc4ccccc4c3)C(=O)O[C@@]21C (some centres undefined)	2 (≈ 2.39 µM)	2 (≈ 2.39 µM)	> 64	≤ 0.125	8 (≈ 9.57 µM)	1 (≈ 1.2 µM)	≤ 0.125	8 (≈ 9.57 µM)	4 (≈ 4.78 µM)	8 (≈ 9.57 µM)
CC[C@H]1OC(=O)[C@H](C)C(=O)[C@H](C)[C@@H](O[C@@H]2O[C@H](C)C[C@H](N(C)C)[C@H]2O)[C@](C)(OC)C[C@@H](C)C(=O)[C@H](C)[C@H]2C(NC(=O)/C=C/CCc3cnc4c(OC)cccc4c3)C(=O)O[C@@]21C (some centres undefined)	1 (≈ 1.15 µM)	1 (≈ 1.15 µM)	> 64	≤ 0.125	2 (≈ 2.31 µM)	2 (≈ 2.31 µM)	≤ 0.125	0.5 (≈ 0.577 µM)	2 (≈ 2.31 µM)	1 (≈ 1.15 µM)
CC[C@H]1OC(=O)[C@H](C)C(=O)[C@H](C)[C@@H](O[C@@H]2O[C@H](C)C[C@H](N(C)C)[C@H]2O)[C@](C)(OC)C[C@@H](C)C(=O)[C@H](C)[C@H]2C(NC(=O)/C=C/CCc3cnc4ccc(OC)cc4c3)C(=O)O[C@@]21C (some centres undefined)	2 (≈ 2.31 µM)	2 (≈ 2.31 µM)	> 64	≤ 0.125	8 (≈ 9.24 µM)	4 (≈ 4.62 µM)	≤ 0.125	0.25 (≈ 0.289 µM)	4 (≈ 4.62 µM)	1 (≈ 1.15 µM)
CC[C@H]1OC(=O)[C@H](C)C(=O)[C@H](C)[C@@H](O[C@@H]2O[C@H](C)C[C@H](N(C)C)[C@H]2O)[C@](C)(OC)C[C@@H](C)C(=O)[C@H](C)[C@H]2C(NC(=O)CCCCc3cnc4ccccc4c3)C(=O)O[C@@]21C (some centres undefined)	1 (≈ 1.19 µM)	2 (≈ 2.39 µM)	> 64	≤ 0.125	8 (≈ 9.55 µM)	4 (≈ 4.77 µM)	≤ 0.125	8 (≈ 9.55 µM)	16 (≈ 19.1 µM)	16 (≈ 19.1 µM)
CC[C@H]1OC(=O)[C@H](C)C(=O)[C@H](C)[C@@H](O[C@@H]2O[C@H](C)C[C@H](N(C)C)[C@H]2O)[C@](C)(OC)C[C@@H](C)C(=O)[C@H](C)[C@H]2C(NC(=O)CCCCc3cnc4c(OC)cccc4c3)C(=O)O[C@@]21C (some centres undefined)	1 (≈ 1.15 µM)	1 (≈ 1.15 µM)	> 64	≤ 0.125	2 (≈ 2.3 µM)	4 (≈ 4.61 µM)	≤ 0.125	4 (≈ 4.61 µM)	4 (≈ 4.61 µM)	16 (≈ 18.4 µM)
CC[C@H]1OC(=O)[C@H](C)C(=O)[C@H](C)[C@@H](O[C@@H]2O[C@H](C)C[C@H](N(C)C)[C@H]2O)[C@](C)(OC)C[C@@H](C)C(=O)[C@H](C)[C@H]2C(NC(=O)CCCCc3cnc4ccc(OC)cc4c3)C(=O)O[C@@]21C (some centres undefined)	1 (≈ 1.15 µM)	2 (≈ 2.3 µM)	> 64	≤ 0.125	4 (≈ 4.61 µM)	4 (≈ 4.61 µM)	≤ 0.125	2 (≈ 2.3 µM)	4 (≈ 4.61 µM)	8 (≈ 9.22 µM)
CC[C@H]1OC(=O)[C@H](C)C(=O)[C@H](C)[C@@H](O[C@@H]2O[C@H](C)C[C@H](N(C)C)[C@H]2O)[C@](C)(OC)C[C@@H](C)C(=O)[C@H](C)[C@H]2C(NC(=O)CSc3cnc4ccccc4n3)C(=O)O[C@@]21C (some centres undefined)	≤ 0.125	0.25 (≈ 0.302 µM)	> 64	≤ 0.06	≤ 0.125	0.25 (≈ 0.302 µM)	≤ 0.06	0.25 (≈ 0.302 µM)	0.25 (≈ 0.302 µM)	0.5 (≈ 0.603 µM)
CC[C@H]1OC(=O)[C@H](C)C(=O)[C@H](C)[C@@H](O[C@@H]2O[C@H](C)C[C@H](N(C)C)[C@H]2O)[C@](C)(OC)C[C@@H](C)C(=O)[C@H](C)[C@H]2C(NC(=O)CNC(=O)CSc3cnc4ccccc4n3)C(=O)O[C@@]21C (some centres undefined)	≤ 0.125	0.25 (≈ 0.282 µM)	> 64	0.25 (≈ 0.282 µM)	0.5 (≈ 0.564 µM)	0.5 (≈ 0.564 µM)	0.25 (≈ 0.282 µM)	1 (≈ 1.13 µM)	0.5 (≈ 0.564 µM)	2 (≈ 2.26 µM)
CC[C@H]1OC(=O)[C@H](C)C(=O)[C@H](C)[C@@H](O[C@@H]2O[C@H](C)C[C@H](N(C)C)[C@H]2O)[C@](C)(OCC=Cc2cnc3ccccc3c2)C[C@@H](C)C(=O)[C@H](C)[C@H]2NC(=O)O[C@@]21C [CETHROMYCIN]	≤ 0.125	0.25 (≈ 0.326 µM)	> 64	≤ 0.06	≤ 0.125	–	≤ 0.06	1 (≈ 1.31 µM)	≤ 0.125	2 (≈ 2.61 µM)
